Tests used:
Histamine H3 receptor [1] = molecular target: T1, Histamine H3 receptor (Cavia porcellus, UniProt Q9JI35); assay: Tested in vitro for antagonist activity against H3 receptor of guinea pig jejunum.; assay type: functional, tissue-based; settings: read-out: pA2 (converted)
Procedure, shortened: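 Isolated guinea pig jejunum segments were electrically stimulated, giving twitches from endogenous acetylcholine release. Antagonism was tested against cumulative (R)-α-methylhistamine concentration–response curves, using at least three antagonist concentrations. pA2 was the negative log of the Schild plot abscissal intercept. Tissues came from at least four animals, tested in triplicate; Student's t-test, p < 0.05.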

Histamine H1 receptor [2] = molecular target: T2, Histamine H1 receptor (Cavia porcellus, UniProt P31389); assay: Binding affinity against H1 receptor of guinea pig by the displacement of [3H]mepyramine, bound to membranes of CHO cells; assay type: cell membranes
T2 sequence (P31389 whole entry): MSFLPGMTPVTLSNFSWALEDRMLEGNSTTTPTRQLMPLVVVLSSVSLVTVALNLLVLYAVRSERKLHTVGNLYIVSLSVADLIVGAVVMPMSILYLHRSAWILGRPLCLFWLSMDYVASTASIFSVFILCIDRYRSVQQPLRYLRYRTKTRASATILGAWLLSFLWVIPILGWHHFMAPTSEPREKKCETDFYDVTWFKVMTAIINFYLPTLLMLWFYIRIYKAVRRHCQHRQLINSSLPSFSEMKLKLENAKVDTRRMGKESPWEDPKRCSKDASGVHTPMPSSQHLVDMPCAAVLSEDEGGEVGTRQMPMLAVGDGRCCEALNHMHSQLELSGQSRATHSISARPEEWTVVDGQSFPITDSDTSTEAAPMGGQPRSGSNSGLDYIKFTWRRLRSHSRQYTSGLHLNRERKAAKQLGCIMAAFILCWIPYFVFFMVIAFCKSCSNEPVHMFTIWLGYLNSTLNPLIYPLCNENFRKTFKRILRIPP
Procedure, shortened: (§1)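 Displacement of [3H]mepyramine from membranes of CHO cells expressing guinea pig H1 receptors. At least three independent experiments, each performed in triplicate.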

Histamine H2 receptor [3] = molecular target: T3, Histamine H2 receptor (Homo sapiens, UniProt P25021); assay: Binding affinity against human H2 receptor by the displacement of [125I]iodoaminopotentidine, bound to membranes of CHO cells.; assay type: cell membranes
T3 sequence (P25021 whole entry): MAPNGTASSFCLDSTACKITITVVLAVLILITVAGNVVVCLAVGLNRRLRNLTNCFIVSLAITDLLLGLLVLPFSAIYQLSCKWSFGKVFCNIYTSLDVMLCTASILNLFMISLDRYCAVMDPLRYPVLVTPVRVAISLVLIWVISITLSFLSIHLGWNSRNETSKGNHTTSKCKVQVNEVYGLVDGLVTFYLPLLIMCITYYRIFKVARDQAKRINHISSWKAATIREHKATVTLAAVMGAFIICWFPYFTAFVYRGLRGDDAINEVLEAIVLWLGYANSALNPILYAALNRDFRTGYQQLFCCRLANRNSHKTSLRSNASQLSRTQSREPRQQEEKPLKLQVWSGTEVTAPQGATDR

[4] = molecular target: Histamine H3 receptor (Cavia porcellus) (UniProt Q9JI35); settings: Ileum
Chain of Histamine H3 receptor (Cavia porcellus) (Q9JI35 whole entry): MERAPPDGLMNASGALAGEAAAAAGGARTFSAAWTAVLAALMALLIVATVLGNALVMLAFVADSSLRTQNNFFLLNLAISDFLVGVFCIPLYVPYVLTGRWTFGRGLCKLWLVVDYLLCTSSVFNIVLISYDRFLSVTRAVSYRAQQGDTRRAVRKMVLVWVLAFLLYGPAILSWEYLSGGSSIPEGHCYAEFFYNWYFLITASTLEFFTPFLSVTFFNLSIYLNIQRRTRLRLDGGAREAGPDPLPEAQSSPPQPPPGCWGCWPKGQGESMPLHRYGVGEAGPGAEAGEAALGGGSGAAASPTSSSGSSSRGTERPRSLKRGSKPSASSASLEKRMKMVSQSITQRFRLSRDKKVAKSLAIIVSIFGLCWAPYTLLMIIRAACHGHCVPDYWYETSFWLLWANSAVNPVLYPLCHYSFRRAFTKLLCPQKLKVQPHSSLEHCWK

Histamine H3 receptor [5] = molecular target: T1, Histamine H3 receptor; assay: pA2 values against H3 receptor of guinea pig ileum were determined.; assay type: tissue-based; settings: read-out: pA2 (converted)
Histamine H3 receptor [6] = molecular target: T1, Histamine H3 receptor; assay: pD2 values against H3 receptor of guinea pig jejunum were determined.; assay type: tissue-based
Procedure, shortened: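 Isolated guinea pig jejunum segments, electrically stimulated so that endogenous acetylcholine release evokes contractile twitches. Cumulative concentrations of the compound were added, and the concentration-dependent inhibition of the evoked twitches gave a concentration–response curve. Tissue from at least four animals was used, each tested in triplicate. Student's t-test, with p < 0.05 taken as significant.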

[7] = molecular target: Histamine H3 receptor (Cavia porcellus) (UniProt Q9JI35); settings: Jejunum
Histamine H1 receptor [8] = molecular target: T2, Histamine H1 receptor; assay: Binding affinity for H1 receptor of guinea pig by the displacement of [3H]mepyramine, bound to membranes of CHO cells; assay type: cell membranes; procedure, shortened: as §1
Histamine H2 receptor [9] = molecular target: T3, Histamine H2 receptor; assay: Binding affinity against human H2 receptor by the displacement of [125I]iodoaminopotentidine bound to membranes of CHO cells.; assay type: cell membranes
Procedure, shortened: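 Displacement of [125I]iodoaminopotentidine from membranes of CHO cells expressing human H2 receptors. At least three independent experiments, each performed in triplicate.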

T1 sequence (Q9JI35 whole entry): as above

Row | SMILES | Kb (Histamine H3 receptor [1]) | Ki (Histamine H1 receptor [2]) | Ki (Histamine H2 receptor [3]) | also measured
1 | NCCCCCCCCc1cnc[nH]1 | 1 µM | 2.51 µM | 31.6 µM | 
2 | N=C(N)SCCc1c[nH]cn1 |  |  |  | pD2 [4]: 8.1
3 | N=C(N)SCCCc1c[nH]cn1 |  |  |  | Kb (Histamine H3 receptor [5]): 0.01 µM
4 | NCc1c[nH]cn1 | > 1000 µM | > 1000 µM | > 1000 µM | 
5 | NCCCCCCc1cnc[nH]1 | 0.0158 µM | 126 µM | 200 µM | 
6 | C[C@@H](N)Cc1c[nH]cn1 |  |  |  | pD2 (Histamine H3 receptor [6]): 7.8
7 | NCCc1c[nH]cn1 |  |  |  | pD2 [7]: 6.2

More lines, main results first:

Row | Kb (Histamine H3 receptor [1]) | Ki (Histamine H1 receptor [2]) | Ki (Histamine H2 receptor [3]) | SMILES | also measured
8 | 1.26 µM | > 1000 µM | > 1000 µM | NCCCc1c[nH]cn1 [HOMOHISTAMINE] | 
9 | 0.00398 µM | 126 µM | 251 µM | NCCCCCc1c[nH]cn1 [IMPENTAMINE] | 
10 | 1 µM | 0.631 µM | 20 µM | NCCCCCCCCCCc1c[nH]cn1 | 
11 | 0.02 µM |  |  | NCCCCc1c[nH]cn1 [IMBUTAMINE] | Ki (Histamine H1 receptor [8]): 398 µM; Ki (Histamine H2 receptor [9]): 794 µM

Source: ChEMBL document CHEMBL1128733 (J Med Chem, 1995)
